# Test system: K562
# Experiment: Antileukemic activity against human K562 cells assessed as inhibition of tumor growth after 24 hrs
# Format: functional, cell-based
# Conditions: K562, 24 h
row,Structure (SMILES),IC50 [nM]
1,Cc1ccc(/C=C2/CN(C(=O)CC(=O)N3C/C(=C\c4ccc(C)cc4)C(=O)/C(=C/c4ccc(C)cc4)C3)C/C(=C\c3ccc(C)cc3)C2=O)cc1,100

# Test system: COLO 205
# Experiment: Cytotoxicity against human COLO205 cells assessed as inhibition of tumor growth after 24 hrs
# Format: functional, cell-based
# Conditions: COLO 205, 24 h
row,Structure (SMILES),IC50 [nM]
1,Cc1ccc(/C=C2/CN(C(=O)CC(=O)N3C/C(=C\c4ccc(C)cc4)C(=O)/C(=C/c4ccc(C)cc4)C3)C/C(=C\c3ccc(C)cc3)C2=O)cc1,170

# Test system: BJAB
# Experiment: Cytotoxicity against human BJAB cells assessed as dead cells at 1 uM after 24 hrs
# Format: functional
# Conditions: not given
# Outline: (§1)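 Dienones added as DMSO solutions to cells in RPMI medium and incubated 24 h at 37°C. Cytotoxicity was scored as cell-membrane disruption by propidium iodide staining and expressed as percentage of dead cells, averaged over three independent experiments.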
row,Structure (SMILES),Activity [%]
1,Cc1ccc(/C=C2/CN(C(=O)CC(=O)N3C/C(=C\c4ccc(C)cc4)C(=O)/C(=C/c4ccc(C)cc4)C3)C/C(=C\c3ccc(C)cc3)C2=O)cc1,60.2

# Test system: not listed separately
# Experiment: Cytotoxicity against human 22Rvl cells assessed as dead cells at 1 uM after 24 hrs
# Format: functional
# Conditions: not given
# Outline: as §1
row,Structure (SMILES),Activity [%]
1,Cc1ccc(/C=C2/CN(C(=O)CC(=O)N3C/C(=C\c4ccc(C)cc4)C(=O)/C(=C/c4ccc(C)cc4)C3)C/C(=C\c3ccc(C)cc3)C2=O)cc1,6.3

# Test system: Raji
# Experiment: Cytotoxicity against human Raji cells assessed as dead cells at 1 uM after 24 hrs
# Format: functional
# Conditions: not given
# Outline: as §1
row,Structure (SMILES),Activity [%]
1,Cc1ccc(/C=C2/CN(C(=O)CC(=O)N3C/C(=C\c4ccc(C)cc4)C(=O)/C(=C/c4ccc(C)cc4)C3)C/C(=C\c3ccc(C)cc3)C2=O)cc1,46.5

# Test system: not listed separately
# Experiment: Cytotoxicity against human MOLT3 cells assessed as dead cells at 1 uM after 24 hrs
# Format: functional, MOLT-3
# Conditions: not given
# Outline: as §1
row,Structure (SMILES),Activity [%]
1,Cc1ccc(/C=C2/CN(C(=O)CC(=O)N3C/C(=C\c4ccc(C)cc4)C(=O)/C(=C/c4ccc(C)cc4)C3)C/C(=C\c3ccc(C)cc3)C2=O)cc1,21.3

# Test system: CCRF-CEM
# Experiment: Antiproliferative activity against human CEM cells after 72 hrs by coulter counting analysis
# Format: functional, cell-based
# Conditions: not given
# Outline: (§2)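 Cells exposed to a range of concentrations in RPMI 1640 at 37°C for 72 h. Surviving cells counted by Coulter counter. IC50 taken from concentration-response curves, mean ± SD of at least three independent experiments.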
row,Structure (SMILES),IC50 [nM]
1,Cc1ccc(/C=C2/CN(C(=O)CC(=O)N3C/C(=C\c4ccc(C)cc4)C(=O)/C(=C/c4ccc(C)cc4)C3)C/C(=C\c3ccc(C)cc3)C2=O)cc1,3440

# Test system: HeLa
# Experiment: Antiproliferative activity against human HeLa cells after 72 hrs by coulter counting analysis
# Format: functional, cell-based
# Conditions: not given
# Outline: as §2
row,Structure (SMILES),IC50 [nM]
1,Cc1ccc(/C=C2/CN(C(=O)CC(=O)N3C/C(=C\c4ccc(C)cc4)C(=O)/C(=C/c4ccc(C)cc4)C3)C/C(=C\c3ccc(C)cc3)C2=O)cc1,2880

# Test system: SW-620
# Experiment: Cytotoxicity against human SW620 cells assessed as inhibition of tumor growth after 24 hrs
# Format: functional, cell-based
# Conditions: SW-620, 24 h
row,Structure (SMILES),IC50 [nM]
1,Cc1ccc(/C=C2/CN(C(=O)CC(=O)N3C/C(=C\c4ccc(C)cc4)C(=O)/C(=C/c4ccc(C)cc4)C3)C/C(=C\c3ccc(C)cc3)C2=O)cc1,150

# Test system: HL-60(TB)
# Experiment: Antileukemic activity against human HL-60(TB) cells assessed as inhibition of tumor growth after 24 hrs
# Format: functional, cell-based
# Conditions: HL-60, 24 h
row,Structure (SMILES),IC50 [nM]
1,Cc1ccc(/C=C2/CN(C(=O)CC(=O)N3C/C(=C\c4ccc(C)cc4)C(=O)/C(=C/c4ccc(C)cc4)C3)C/C(=C\c3ccc(C)cc3)C2=O)cc1,230

# Test system: HS27
# Experiment: Cytotoxicity against human HS27 cells assessed as dead cells at 1 uM after 24 hrs
# Format: cell-based
# Conditions: hs27, 24 h
# Outline: (§3)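 Compounds added from DMSO solutions to cells in medium (RPMI; DMEM for Hs-27 fibroblasts) and incubated 24 h at 37°C. Membrane disruption scored by propidium iodide uptake. Result is percentage of dead cells, average of three independent experiments.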
row,Structure (SMILES),Activity [%]
1,Cc1ccc(/C=C2/CN(C(=O)CC(=O)N3C/C(=C\c4ccc(C)cc4)C(=O)/C(=C/c4ccc(C)cc4)C3)C/C(=C\c3ccc(C)cc3)C2=O)cc1,26.5

# Test system: not listed separately
# Experiment: Cytotoxicity against human MDA231 cells assessed as dead cells at 1 uM after 24 hrs
# Format: functional, MDA-MB-231
# Conditions: not given
# Outline: as §1
row,Structure (SMILES),Activity [%]
1,Cc1ccc(/C=C2/CN(C(=O)CC(=O)N3C/C(=C\c4ccc(C)cc4)C(=O)/C(=C/c4ccc(C)cc4)C3)C/C(=C\c3ccc(C)cc3)C2=O)cc1,8.6

# Test system: LAPC4
# Experiment: Cytotoxicity against human LAPC4 cells assessed as dead cells at 1 uM after 24 hrs
# Format: functional
# Conditions: not given
# Outline: as §1
row,Structure (SMILES),Activity [%]
1,Cc1ccc(/C=C2/CN(C(=O)CC(=O)N3C/C(=C\c4ccc(C)cc4)C(=O)/C(=C/c4ccc(C)cc4)C3)C/C(=C\c3ccc(C)cc3)C2=O)cc1,7

# Test system: L1210
# Experiment: Antiproliferative activity against mouse L1210 cells after 72 hrs by coulter counting analysis
# Format: functional, cell-based
# Conditions: L1210, 72 h
row,Structure (SMILES),IC50 [nM]
1,Cc1ccc(/C=C2/CN(C(=O)CC(=O)N3C/C(=C\c4ccc(C)cc4)C(=O)/C(=C/c4ccc(C)cc4)C3)C/C(=C\c3ccc(C)cc3)C2=O)cc1,5380

# Test system: Jurkat
# Experiment: Cytotoxicity against human Jurkat cells assessed as dead cells at 1 uM after 24 hrs
# Format: functional
# Conditions: not given
# Outline: as §1
row,Structure (SMILES),Activity [%]
1,Cc1ccc(/C=C2/CN(C(=O)CC(=O)N3C/C(=C\c4ccc(C)cc4)C(=O)/C(=C/c4ccc(C)cc4)C3)C/C(=C\c3ccc(C)cc3)C2=O)cc1,85.5

# Test system: Ramos
# Experiment: Cytotoxicity against human Ramos cells assessed as dead cells at 1 uM after 24 hrs
# Format: functional
# Conditions: not given
# Outline: as §1
row,Structure (SMILES),Activity [%]
1,Cc1ccc(/C=C2/CN(C(=O)CC(=O)N3C/C(=C\c4ccc(C)cc4)C(=O)/C(=C/c4ccc(C)cc4)C3)C/C(=C\c3ccc(C)cc3)C2=O)cc1,83

# Test system: not listed separately
# Experiment: Antileukemic activity against human RPMI8226 cells assessed as inhibition of tumor growth after 24 hrs
# Format: functional, cell-based
# Conditions: rpmi-8226
row,Structure (SMILES),IC50 [nM]
1,Cc1ccc(/C=C2/CN(C(=O)CC(=O)N3C/C(=C\c4ccc(C)cc4)C(=O)/C(=C/c4ccc(C)cc4)C3)C/C(=C\c3ccc(C)cc3)C2=O)cc1,30

# Test system: MCF7
# Experiment: Cytotoxicity against human MCF7 cells assessed as dead cells at 1 uM after 24 hrs
# Format: functional
# Conditions: not given
# Outline: as §1
row,Structure (SMILES),Activity [%]
1,Cc1ccc(/C=C2/CN(C(=O)CC(=O)N3C/C(=C\c4ccc(C)cc4)C(=O)/C(=C/c4ccc(C)cc4)C3)C/C(=C\c3ccc(C)cc3)C2=O)cc1,19.1

# Test system: not listed separately
# Experiment: Cytotoxicity against human NCI60 cells assessed as inhibition of tumor growth after 24 hrs
# Format: functional, cell-based
# Conditions: NCI60, 24 h
row,Structure (SMILES),IC50 [nM]
1,Cc1ccc(/C=C2/CN(C(=O)CC(=O)N3C/C(=C\c4ccc(C)cc4)C(=O)/C(=C/c4ccc(C)cc4)C3)C/C(=C\c3ccc(C)cc3)C2=O)cc1,190

# Test system: YT
# Experiment: Cytotoxicity against human YT cells assessed as dead cells at 1 uM after 24 hrs
# Format: functional
# Conditions: not given
# Outline: as §1
row,Structure (SMILES),Activity [%]
1,Cc1ccc(/C=C2/CN(C(=O)CC(=O)N3C/C(=C\c4ccc(C)cc4)C(=O)/C(=C/c4ccc(C)cc4)C3)C/C(=C\c3ccc(C)cc3)C2=O)cc1,29.1

# Test system: DU-145
# Experiment: Cytotoxicity against human DU145 cells assessed as dead cells at 1 uM after 24 hrs
# Format: functional
# Conditions: not given
# Outline: as §1
row,Structure (SMILES),Activity [%]
1,Cc1ccc(/C=C2/CN(C(=O)CC(=O)N3C/C(=C\c4ccc(C)cc4)C(=O)/C(=C/c4ccc(C)cc4)C3)C/C(=C\c3ccc(C)cc3)C2=O)cc1,21.9

# Test system: EL4
# Experiment: Cytotoxicity against mouse EL4 cells assessed as dead cells at 1 uM after 24 hrs
# Format: functional
# Conditions: not given
# Outline: as §1
row,Structure (SMILES),Activity [%]
1,Cc1ccc(/C=C2/CN(C(=O)CC(=O)N3C/C(=C\c4ccc(C)cc4)C(=O)/C(=C/c4ccc(C)cc4)C3)C/C(=C\c3ccc(C)cc3)C2=O)cc1,66.9

# Test system: KM12
# Experiment: Cytotoxicity against human KM12 cells assessed as inhibition of tumor growth after 24 hrs
# Format: functional, cell-based
# Conditions: KM12, 24 h
row,Structure (SMILES),IC50 [nM]
1,Cc1ccc(/C=C2/CN(C(=O)CC(=O)N3C/C(=C\c4ccc(C)cc4)C(=O)/C(=C/c4ccc(C)cc4)C3)C/C(=C\c3ccc(C)cc3)C2=O)cc1,170

# Test system: HCC 2998
# Experiment: Cytotoxicity against human HCC2998 cells assessed as inhibition of tumor growth after 24 hrs
# Format: functional, cell-based
# Conditions: HCC 2998, 24 h
row,Structure (SMILES),IC50 [nM]
1,Cc1ccc(/C=C2/CN(C(=O)CC(=O)N3C/C(=C\c4ccc(C)cc4)C(=O)/C(=C/c4ccc(C)cc4)C3)C/C(=C\c3ccc(C)cc3)C2=O)cc1,300

# Test system: HCC70
# Experiment: Cytotoxicity against human HCC70 cells assessed as dead cells at 1 uM after 24 hrs
# Format: functional
# Conditions: not given
# Outline: as §1
row,Structure (SMILES),Activity [%]
1,Cc1ccc(/C=C2/CN(C(=O)CC(=O)N3C/C(=C\c4ccc(C)cc4)C(=O)/C(=C/c4ccc(C)cc4)C3)C/C(=C\c3ccc(C)cc3)C2=O)cc1,10.1

# Test system: not listed separately
# Experiment: Antiproliferative activity against human Molt4/C8 cells after 72 hrs by coulter counting analysis
# Format: functional, cell-based
# Conditions: MOLT-4, 72 h
# Outline: as §2
row,Structure (SMILES),IC50 [nM]
1,Cc1ccc(/C=C2/CN(C(=O)CC(=O)N3C/C(=C\c4ccc(C)cc4)C(=O)/C(=C/c4ccc(C)cc4)C3)C/C(=C\c3ccc(C)cc3)C2=O)cc1,1890

# Test system: CCRF-CEM
# Experiment: Cytotoxicity against human CEM cells assessed as dead cells at 1 uM after 24 hrs
# Format: functional
# Conditions: not given
# Outline: as §1
row,Structure (SMILES),Activity [%]
1,Cc1ccc(/C=C2/CN(C(=O)CC(=O)N3C/C(=C\c4ccc(C)cc4)C(=O)/C(=C/c4ccc(C)cc4)C3)C/C(=C\c3ccc(C)cc3)C2=O)cc1,85.7

# Test system: not listed separately
# Experiment: Cytotoxicity against human HuT-102 cells assessed as dead cells at 1 uM after 24 hrs
# Format: functional
# Conditions: not given
# Outline: as §1
row,Structure (SMILES),Activity [%]
1,Cc1ccc(/C=C2/CN(C(=O)CC(=O)N3C/C(=C\c4ccc(C)cc4)C(=O)/C(=C/c4ccc(C)cc4)C3)C/C(=C\c3ccc(C)cc3)C2=O)cc1,50.9

# Test system: not listed separately
# Experiment: Cytotoxicity against human MCF10A cells assessed as dead cells at 1 uM after 24 hrs
# Format: cell-based
# Conditions: mcf-10a
# Outline: as §3
row,Structure (SMILES),Activity [%]
1,Cc1ccc(/C=C2/CN(C(=O)CC(=O)N3C/C(=C\c4ccc(C)cc4)C(=O)/C(=C/c4ccc(C)cc4)C3)C/C(=C\c3ccc(C)cc3)C2=O)cc1,15.4

# Test system: not listed separately
# Experiment: Cytotoxicity against human NALM6 cells assessed as dead cells at 1 uM after 24 hrs
# Format: functional, NALM-6
# Conditions: not given
# Outline: as §1
row,Structure (SMILES),Activity [%]
1,Cc1ccc(/C=C2/CN(C(=O)CC(=O)N3C/C(=C\c4ccc(C)cc4)C(=O)/C(=C/c4ccc(C)cc4)C3)C/C(=C\c3ccc(C)cc3)C2=O)cc1,67.6

# Test system: not listed separately
# Experiment: Cytotoxicity against human SupT1 cells assessed as dead cells at 1 uM after 24 hrs
# Format: functional, SUP-T1
# Conditions: not given
# Outline: as §1
row,Structure (SMILES),Activity [%]
1,Cc1ccc(/C=C2/CN(C(=O)CC(=O)N3C/C(=C\c4ccc(C)cc4)C(=O)/C(=C/c4ccc(C)cc4)C3)C/C(=C\c3ccc(C)cc3)C2=O)cc1,23.6

# Test system: not listed separately
# Experiment: Cytotoxicity against human HCT15 cells assessed as inhibition of tumor growth after 24 hrs
# Format: functional, cell-based
# Conditions: HCT-15, 24 h
row,Structure (SMILES),IC50 [nM]
1,Cc1ccc(/C=C2/CN(C(=O)CC(=O)N3C/C(=C\c4ccc(C)cc4)C(=O)/C(=C/c4ccc(C)cc4)C3)C/C(=C\c3ccc(C)cc3)C2=O)cc1,80

# Test system: SR
# Experiment: Antileukemic activity against human SR cells assessed as inhibition of tumor growth after 24 hrs
# Format: functional, cell-based
# Conditions: not given
row,Structure (SMILES),IC50 [nM]
1,Cc1ccc(/C=C2/CN(C(=O)CC(=O)N3C/C(=C\c4ccc(C)cc4)C(=O)/C(=C/c4ccc(C)cc4)C3)C/C(=C\c3ccc(C)cc3)C2=O)cc1,50

# From ChEMBL document CHEMBL3352437, “Novel 3,5-bis(arylidene)-4-oxo-1-piperidinyl dimers: structure-activity relationships and potent antileukemic and antilymphoma cytotoxicity” (Eur J Med Chem, 2014)
